ChEMBL document CHEMBL3632461 (J Med Chem, 2015)

Tests used:
[1] = Volume of distribution at steady state in cynomolgus monkey at 1 mg/kg, iv and 3 or 5 mg/kg, po; type: ADME, organism-based, Macaca fascicularis; details: in vivo, read-out: Vdss
Method in brief: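 Male mice, rats, dogs and cynomolgus monkeys, fasted overnight, fed after dosing. Intravenous dose 1 mg/kg in saline or 12% sulfobutyl ether β-cyclodextrin; oral arm 3 or 5 mg/kg in 0.5% methylcellulose. Steady-state volume derived from plasma concentration−time data; mean ± SD for n = 3, individual values for n = 2.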

[2] = Oral bioavailability in CD-1 mouse at 3 or 5 mg/kg; type: ADME, organism-based; details: in vivo
Method in brief: (§1)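 Male CD-1 mice, Wistar-Han rats, beagle dogs and cynomolgus monkeys, fasted overnight and fed after dosing. Given po at 3 or 5 mg/kg in 0.5% methylcellulose, with an iv reference dose of 1 mg/kg. Bioavailability derived from plasma concentration−time data; mean ± SD (n = 3) or individual values (n = 2).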

[3] = Oral bioavailability in cynomolgus monkey at 3 or 5 mg/kg; type: ADME, organism-based, Macaca fascicularis; details: in vivo; method in brief: as §1
[4] = molecular target: T1, Cytochrome P450 1A2 (Homo sapiens, UniProt P05177); assay: Reversible inhibition of CYP1A2 phenacetin O-deethylase activity in human liver microsomes by LC-MS/MS analysis; type: ADME
T1 sequence (P05177 whole entry): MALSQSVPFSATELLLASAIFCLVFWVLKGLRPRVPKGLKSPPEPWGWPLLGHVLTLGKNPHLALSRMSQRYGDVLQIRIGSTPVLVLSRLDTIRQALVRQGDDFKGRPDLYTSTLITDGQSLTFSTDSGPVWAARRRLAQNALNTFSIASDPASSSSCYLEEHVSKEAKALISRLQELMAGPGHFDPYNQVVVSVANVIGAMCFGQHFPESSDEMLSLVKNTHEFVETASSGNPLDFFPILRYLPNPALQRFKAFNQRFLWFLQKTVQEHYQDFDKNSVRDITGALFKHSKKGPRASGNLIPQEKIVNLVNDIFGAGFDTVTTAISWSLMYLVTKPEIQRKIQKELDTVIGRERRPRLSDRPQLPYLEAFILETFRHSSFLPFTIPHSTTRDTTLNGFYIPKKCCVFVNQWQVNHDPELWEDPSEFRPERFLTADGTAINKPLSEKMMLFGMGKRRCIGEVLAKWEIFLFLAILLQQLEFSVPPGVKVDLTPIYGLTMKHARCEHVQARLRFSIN
Method in brief: (§2)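 Reversible inhibition of the major CYP enzymes tested in human liver microsomes using established protocols.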

[5] = molecular target: T2, Cytochrome P450 2C8 (Homo sapiens, UniProt P10632); assay: Reversible inhibition of CYP2C8 amodiaquine-N-deethylase activity in human liver microsomes by LC-MS/MS analysis; type: ADME; method in brief: as §2
T2 sequence (P10632 whole entry): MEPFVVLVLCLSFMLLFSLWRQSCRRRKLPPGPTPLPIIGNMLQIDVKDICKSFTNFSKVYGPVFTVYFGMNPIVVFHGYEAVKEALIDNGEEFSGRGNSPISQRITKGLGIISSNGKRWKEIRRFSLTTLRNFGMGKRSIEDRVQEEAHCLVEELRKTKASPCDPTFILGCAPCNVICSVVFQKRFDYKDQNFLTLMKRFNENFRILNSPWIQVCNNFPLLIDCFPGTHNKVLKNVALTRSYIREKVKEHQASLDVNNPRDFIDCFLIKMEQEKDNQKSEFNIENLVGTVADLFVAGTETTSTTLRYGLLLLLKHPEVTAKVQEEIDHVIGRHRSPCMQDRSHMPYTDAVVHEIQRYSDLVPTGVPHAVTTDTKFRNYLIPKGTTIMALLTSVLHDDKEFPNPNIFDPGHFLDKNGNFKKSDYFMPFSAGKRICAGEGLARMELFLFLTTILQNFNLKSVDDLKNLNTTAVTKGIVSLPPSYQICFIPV

[6] = molecular target: Cytochrome P450 2C9 (Homo sapiens, UniProt P11712); assay: Reversible inhibition of CYP2C9 in human liver microsomes by LC-MS/MS analysis; type: ADME; method in brief: as §2
[7] = molecular target: Cytochrome P450 2C19 (Homo sapiens, UniProt P33261); assay: Reversible inhibition of CYP2C19 (S)-Mephenytoin 4'-hydroxylase activity in human liver microsomes by LC-MS/MS analysis; type: ADME; method in brief: as §2
[8] = molecular target: Cytochrome P450 2D6 (Homo sapiens, UniProt P10635); assay: Reversible inhibition of CYP2D6 dextromethorphan O-demethylase activity in human liver microsomes by LC-MS/MS analysis; type: ADME; method in brief: as §2
[9] = tested on: Cynomolgus monkey; assay: In vivo inhibition of MPO in LPS-stimulated po dosed cynomolgous monkey administered 1 hr post LPS challenge measured after 2 hrs; type: functional, organism-based; details: Macaca fascicularis
Method in brief: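 Randomized crossover design in cynomolgus monkeys given iv LPS, then oral vehicle or compound (5, 20, 80 mg/kg) 1 h later. Heparinized plasma collected 2 h after dosing. Total MPO captured on anti-MPO antibody plates, plasma exchanged for drug-free medium, and residual activity read by Amplex Red peroxidation. EC₅₀ from a mixed-effect sigmoid model of exposure versus activity.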

Chain of Cytochrome P450 2D6 (P10635 whole entry): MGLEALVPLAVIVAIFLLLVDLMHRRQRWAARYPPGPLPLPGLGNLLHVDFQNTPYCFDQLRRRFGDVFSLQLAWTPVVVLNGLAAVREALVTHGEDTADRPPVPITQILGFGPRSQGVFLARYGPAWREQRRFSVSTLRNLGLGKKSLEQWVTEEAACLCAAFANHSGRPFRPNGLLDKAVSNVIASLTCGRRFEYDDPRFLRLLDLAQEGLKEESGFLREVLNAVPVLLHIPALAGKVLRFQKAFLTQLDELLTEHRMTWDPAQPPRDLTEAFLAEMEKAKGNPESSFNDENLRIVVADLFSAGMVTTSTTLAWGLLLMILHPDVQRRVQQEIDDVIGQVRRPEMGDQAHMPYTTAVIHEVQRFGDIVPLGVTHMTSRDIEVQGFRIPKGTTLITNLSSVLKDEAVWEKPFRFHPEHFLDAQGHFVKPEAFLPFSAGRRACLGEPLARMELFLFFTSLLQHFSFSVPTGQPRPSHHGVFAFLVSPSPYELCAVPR
Chain of Cytochrome P450 2C19 (P33261 whole entry): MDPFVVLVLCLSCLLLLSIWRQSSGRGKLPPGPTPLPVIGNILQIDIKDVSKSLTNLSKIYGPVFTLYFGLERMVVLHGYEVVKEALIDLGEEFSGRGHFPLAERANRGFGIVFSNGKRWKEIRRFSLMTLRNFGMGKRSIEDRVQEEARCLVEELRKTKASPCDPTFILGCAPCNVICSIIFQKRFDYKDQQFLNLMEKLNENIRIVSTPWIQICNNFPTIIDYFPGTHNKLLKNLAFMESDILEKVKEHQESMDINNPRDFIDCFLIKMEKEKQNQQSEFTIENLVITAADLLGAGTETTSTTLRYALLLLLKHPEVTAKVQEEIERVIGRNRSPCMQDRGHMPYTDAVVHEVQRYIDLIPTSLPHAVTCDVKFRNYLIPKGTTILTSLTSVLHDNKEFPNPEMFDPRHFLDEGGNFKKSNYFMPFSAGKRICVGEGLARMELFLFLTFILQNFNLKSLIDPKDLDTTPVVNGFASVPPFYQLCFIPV
Chain of Cytochrome P450 2C9 (P11712 whole entry): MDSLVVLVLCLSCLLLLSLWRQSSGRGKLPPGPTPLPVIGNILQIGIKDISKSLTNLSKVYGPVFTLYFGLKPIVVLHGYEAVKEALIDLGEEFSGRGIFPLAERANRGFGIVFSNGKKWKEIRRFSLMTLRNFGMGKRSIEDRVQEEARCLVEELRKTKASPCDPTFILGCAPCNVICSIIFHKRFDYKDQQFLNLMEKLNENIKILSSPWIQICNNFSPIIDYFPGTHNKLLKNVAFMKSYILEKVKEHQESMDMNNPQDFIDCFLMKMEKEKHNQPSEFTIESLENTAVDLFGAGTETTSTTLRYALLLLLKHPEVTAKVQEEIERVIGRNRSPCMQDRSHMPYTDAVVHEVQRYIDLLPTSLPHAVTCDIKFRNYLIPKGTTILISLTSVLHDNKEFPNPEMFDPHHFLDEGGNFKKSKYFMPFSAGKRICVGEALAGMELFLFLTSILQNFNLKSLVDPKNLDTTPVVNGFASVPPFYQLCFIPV

COc1ccc(Cl)cc1-c1cc(=O)[nH]c(=S)n1CC(N)=O [PF-06282999]
Vd [1]: 1.09 L/kg | bioavailability [2]: 100% | bioavailability [3]: 76% | IC50 [4]: > 100 µM | IC50 [5]: > 100 µM | IC50 [6]: > 100 µM | IC50 [7]: > 100 µM | IC50 [8]: > 100 µM | EC50 [9]: 3.8 µM
